Screening data as filed in PubChem.
AHR activator = activates the human aryl hydrocarbon receptor; AHR-responsive luciferase reporter cells, luminescence; activation, % at 5 µM; actives 2.5% (n = 320,000); in the data active means activation above about 47%;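 further: 0% = vehicle wells and 100% = reference agonist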
proCasp7 act = activates human procaspase-7, counter-screen for procaspase-3 activators; P55210; recombinant procaspase-7, Ac-DEVD-pNA absorbance 405 nm; D23A/D198A/D206A triple mutant, cannot self-cleave; scale: DMSO 0, 5 µM enzyme 100; activation, % at 8.5 µM; actives 0.093% (n = 330,000);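 active means percent activation above the screen-wide mean plus 3 SD, cut at about 25% in these data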
Target sequence (P55210 whole entry D23A/D198A/D206A): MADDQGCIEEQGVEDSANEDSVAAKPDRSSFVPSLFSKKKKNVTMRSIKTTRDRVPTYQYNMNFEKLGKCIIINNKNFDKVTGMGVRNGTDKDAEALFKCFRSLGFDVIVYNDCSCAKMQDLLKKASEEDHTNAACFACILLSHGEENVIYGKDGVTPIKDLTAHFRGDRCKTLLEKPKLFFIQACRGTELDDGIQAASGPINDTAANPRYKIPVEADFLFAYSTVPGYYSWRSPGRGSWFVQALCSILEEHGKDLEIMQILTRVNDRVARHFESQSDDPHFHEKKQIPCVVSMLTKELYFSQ
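Material: Procaspase-7 triple mutant (PC-7 D3A) | Quantity: 2 µM procaspase-7 mutant as dispensed | Reagent: DEVD-pNA substrate | Times: 1 h preincubation, 2 h reaction | Technique: 405 nm absorbance of p-nitroaniline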
proCasp3 act = procaspase-3 (human) activation. P42574. recombinant procaspase-3 D3A, Ac-DEVD-pNA absorbance 405 nm. activation, % at 8.5 µM. actives 0.11% (n = 330,000);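 active means activation above the mean of all tested compounds plus 3 SD, cut at about 21% in these data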;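 further: 0% = DMSO alone and 100% = DMSO wells spiked with extra 5 µM PC-3 D3A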
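Assay system: Procaspase-3 D3A mutant, all three cleavage aspartates alanine. Buffer or medium: Zinc-free HEPES saline buffer with Triton X-100. Times: 1 h compound preincubation, 2 h substrate hydrolysis at 25 °C. Measured by: 405 nm absorbance of p-nitroaniline, reads at 0 and 120 min. Read-out basis: percent activation relative to control range. Replicates: singlicate.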
PolyA inh = blocks polyadenylation in yeast reporter cells; S. cerevisiae SKY197-pL101 polyadenylation reporter, beta-gal luminescence; efflux-impaired pdr1/pdr3 knockout yeast; score 100 = 6 SD above DMSO; activity score, % at 12 µM; actives 0.02% (n = 300,000);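 active means lowest replicate activity score at least 50, where 100 means six control SD above control mean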;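 further: yeast exposed to compound for 9 h at 30 °C; higher score means more reporter readthrough which indicates perturbed polyadenylation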
Active calls of the source: *; / = not tested or not shown. Only some compounds are listed: those with a hit (about 2.6% of all), similar ones and a draw of the others.

SMILES | AHR activator | proCasp7 act | proCasp3 act | PolyA inh
CCOc1ccccc1C(=O)Nc1ccc(NC(=O)c2ccccc2)cc1 | 2 | -4 | -8 | -12
O=C(Cn1c(SCC(=O)NC2CCCC2)nnc1-c1ccncc1)Nc1ccc2c(c1)OCO2 | 66* | 6 | 1 | 21
CCC(=O)N1c2ccc(C)cc2C2=NNC(=S)NC21O (stereo not given) | 62* | -8 | -1 | -15
COc1ccc2[nH]c3c(c2c1)CCN1C(=O)C(CC(=O)NCC24CC5CC(CC(C5)C2)C4)C[C@H](C(=O)N(C(C)C)C(C)C)[C@@]31C (stereo not given in full) | / | 2 | 1 | /
Cc1ccc(C(=O)O)cc1-n1c(=O)n(Cc2ccccc2)c(=O)c2[nH]cnc21 | 2 | 3 | 5 | 23
Cc1ccccc1C(=O)N/N=C/c1ccc(Sc2ccccn2)o1 | 23 | -4 | -3 | 6
O=C(COC(=O)c1ncc(Cl)c(Cl)c1Cl)Nc1ccc(Cl)cn1 | 66* | 2 | 0 | -5
O=C(NNS(=O)(=O)c1cc(Cl)cc(Cl)c1)c1sccc1-n1cccc1 | 35 | -4 | 0 | 3
CCOc1ccc(NC(=O)CN(C)C(=O)c2ccc3c(c2)C(=O)N(CCC(C)C)C3=O)cc1OCC | 2 | 2 | -6 | -13
COc1ccccc1Nc1ncnc2c1cnn2-c1cccc(C)c1 | 51* | 12 | -7 | -9
CCOC(=O)c1ccc(N=Nc2c(C)[nH]n(-c3ccccc3)c2=O)cc1 | 3 | -8 | 6 | -11
Cc1c(=O)n(OCc2ccc(Cl)cc2)c2ccccc2[n+]1[O-] | 59* | -11 | 4 | 17
COc1cc(NC(=S)Nc2ccccn2)c(OC)cc1Cl | 58* | 0 | -4 | -8
Cn1c2ccc(Br)cc2c2nnc(SCC(=O)O)nc21 | 54* | -9 | 3 | 18
Cc1ccc(S(=O)(=O)N2CCCN(C(=O)c3cc4ccccc4[nH]3)CC2)cc1 | 62* | -3 | 0 | 0
CCn1c(C)cc(/C=C2\NC(=O)N(CC(=O)Nc3ccc(F)cc3)C2=O)c1C | 24 | -4 | 1 | -14
CCOc1cc(CNc2ccc3cn[nH]c3c2)ccc1OC | 53* | -1 | 0 | 2
Nc1ccccc1-c1nc2ccccc2s1 | 57* | -3 | -7 | -11
Cc1cc(C)n(-c2nc3ccccc3c(=O)n2OCc2ccc(Cl)cc2)n1 | 49* | 4 | -4 | 6
C/C(=N\NC(=O)c1sccc1-n1cccc1)c1cccs1 | 78* | 2 | 8 | 6
O=C(Nc1ccc(Cl)cc1)C1CCCN(C2=NS(=O)(=O)c3ccccc32)C1 (stereo not given) | 1 | 8 | 8 | /
O=C(Nc1ccc(-c2cnco2)cc1)c1ccc(Cl)cc1 | -6 | 11 | -1 | -16
CC(=O)Nc1c(-c2ccc3ccccc3c2)nc2ccccn12 | 51* | 2 | -1 | -11
CCOc1cccc(-c2c(C(=O)N/N=C/c3ccc(C)s3)nnn2-c2nonc2N)c1 | 5 | -4 | -1 | -5
CC(=O)N(C(C)=O)c1nc(-c2ccccc2)cn1/N=C/c1cccc([N+](=O)[O-])c1 | 49* | -2 | -2 | -30
SMILES | AHR activator | proCasp7 act | proCasp3 act | PolyA inh
Cc1c(C(=O)N2CCN(c3ncccn3)CC2)oc2c(Cl)cccc12 | -10 | 2 | -10 | 3
Cc1[nH]c2ccccc2c1C(=O)CN1CCC(C)CC1 | 56* | 6 | -2 | 7
Nc1c(C(=O)c2ccc(Cl)cc2)sc2nc3c(cc12)CCC3 | 53* | 8 | -2 | -27
O=C1C(=O)c2c(C(=O)c3ccccc3)coc2-c2ccccc21 | 52* | 6 | 2 | -75
COc1cc(OC)cc(C(=O)Nc2ncn[nH]2)c1 | 11 | 11 | 4 | /
CCOC(=O)c1[nH]c2ccc(OC)cc2c1NC(=O)c1ccc(OC)c(OC)c1 | 3 | -1 | -7 | 5
Cc1cc(Nc2nn(C)c(N)c2C#N)ccc1F | 38 | 17 | 3 | 17
Cc1cc(C)c(NC(=O)CSc2nc3ncc(Br)cc3[nH]2)c(C)c1 | 12 | 7 | -2 | -5
NNC(=O)c1ccc(COc2ccc(Br)cc2)o1 | 78* | -7 | 6 | -5
Brc1ccc(CSc2ccc3nnc(-c4cccnc4)n3n2)cc1 | 34 | -1 | -6 | 6
